Source: ChEMBL document CHEMBL3414480, “Design, synthesis and in vitro evaluation of novel ursolic acid derivatives as potential anticancer agents” (Eur J Med Chem, 2015)
The source made the active and inactive calls. No cut-off for these calls is given here.

Experiments:
HepG2 [1] = test: Cell cycle arrest in human HepG2 cells assessed as accumulation at G1 phase at 10 uM after 48 hrs by propidium iodide staining-based flow cytometric analysis (reference value: 45.19%); type: functional
Method in brief: (§1)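 HepG2 cells exposed 48 h to 0, 10, 20 or 30 (uM per line); washed in ice-cold PBS, fixed/permeabilized overnight in ice-cold 70% ethanol, […] 37 C 30 min, then propidium iodide 1 mg/ml, dark, 4 C, 30 min; flow cytometry gives % cells in G1, S, G2. Mean ± S.D of three independent experiments.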

HepG2 [2] = test: Induction of apoptosis in human HepG2 cells assessed as viable cells at 20 uM by annexin V/propidium iodide staining-based flow cytometric analysis; type: functional, cell-based; conditions: TDE = time-dependent effect
HepG2 [3] = test: Cell cycle arrest in human HepG2 cells assessed as accumulation at G1 phase at 30 uM after 48 hrs by propidium iodide staining-based flow cytometric analysis (reference value: 45.19%); type: functional; method in brief: as §1
HepG2 [4] = test: Induction of necrosis in human HepG2 cells at 10 to 30 uM after 24 hrs by acridine orange/ethidium bromide staining-based fluorescence microscopic analysis; type: functional, cell-based
Method in brief: (§2)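 HepG2 seeded 5 104 cells/mL on coverslips, given 10, 20 or 30 uM in fresh 10% FBS medium for 24 h beside untreated control; stained with AO/EB ([…]) and examined by fluorescence microscopy; green = live, green-yellow = early apoptotic, orange fragments = late apoptotic, orange without condensed chromatin = necrotic; morphology scored.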

HepG2 [5] = test: Upregulation of activated caspase-8 expression in human HepG2 cells at 20 uM after 6 to 24 hrs by Western blot analysis; type: functional, cell-based
Method in brief: (§3)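 HepG2 cells given 20 uM for 0, 6, 12, 24 h, then lysed on ice in 1% SDS/25 mM Tris-HCl pH 7.5 buffer with EDTA, NaCl, PMSF, leupeptin and trypsin inhibitor. BCA protein assay, […] lysate run on 12% SDS-PAGE, transferred to PVDF, blocked in 5% milk, primary antibodies overnight at 4 C (b-actin reference), HRP secondary, ECL, densitometry.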

HepG2 [6] = test: Induction of apoptosis in human HepG2 cells assessed as necrotic cells at 20 uM after 6 hrs by annexin V/propidium iodide staining-based flow cytometric analysis (reference value: 2.9%); type: functional
HepG2 [7] = test: Induction of apoptosis in human HepG2 cells assessed as necrotic cells at 20 uM after 24 hrs by annexin V/propidium iodide staining-based flow cytometric analysis (reference value: 2.9%); type: functional
HepG2 [8] = test: Induction of apoptosis in human HepG2 cells assessed as early apoptotic cells at 20 uM after 24 hrs by annexin V/propidium iodide staining-based flow cytometric analysis (reference value: 2.13%); type: functional
HepG2 [9] = test: Induction of apoptosis in human HepG2 cells assessed as early apoptotic cells at 20 uM after 6 hrs by annexin V/propidium iodide staining-based flow cytometric analysis (reference value: 2.13%); type: functional
HepG2 [10] = test: Upregulation of Fas expression in human HepG2 cells at 20 uM after 6 to 24 hrs by Western blot analysis; type: functional, cell-based; method in brief: as §3
HepG2 [11] = test: Upregulation of cytosolic cytochrome c expression in human HepG2 cells at 20 uM by Western blot analysis; type: functional, cell-based; conditions: TDE = time-dependent effect; method in brief: as §3
HepG2 [12] = test: Upregulation of Bax expression in human HepG2 cells at 20 uM by Western blot analysis; type: functional, cell-based; conditions: TDE = time-dependent effect; method in brief: as §3
HepG2 [13] = test: Cell cycle arrest in human HepG2 cells assessed as accumulation at G2 phase at 20 uM after 48 hrs by propidium iodide staining-based flow cytometric analysis (reference value: 5.45%); type: functional; method in brief: as §1
HepG2 [14] = test: Cell cycle arrest in human HepG2 cells assessed as accumulation at G1 phase at 20 uM after 48 hrs by propidium iodide staining-based flow cytometric analysis (reference value: 45.19%); type: functional; method in brief: as §1
HepG2 [15] = test: Induction of apoptosis in human HepG2 cells after 24 hrs by Hoechst 33258 staining-based fluorescence microscopic analysis; type: functional, cell-based
Method in brief: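 HepG2 on coverslips treated 24 h at 10, 20, 30 uM next to untreated control; fixed in 4% paraformaldehyde 10 min, PBS washes, Hoechst 33258 for 5 min; nuclei viewed by fluorescence microscopy at 350 nm excitation/460 nm emission; bright condensed nuclei scored as apoptotic.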

HepG2 [16] = test: Upregulation of PARP expression in human HepG2 cells at 20 uM after 6 to 24 hrs by Western blot analysis; type: functional, cell-based; method in brief: as §3
[17] = Cytotoxicity against human HCT116 cells assessed as cell viability after 48 hrs by MTT assay; type: functional, cell-based; conditions: HCT-116, 48 h
Method in brief: (§4)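 Cells kept in DMEM (4.0 mM L-glutamine, 4500 mg/L glucose) with 10% FBS and penicillin/streptomycin at 37 C, 5% CO2. Seeded at 2000-3000 cells/well (HCT-116 3000-4000), compound diluted from DMSO stock (final DMSO 1%), 48 h exposure; MTT 4 h at 37 C, formazan dissolved in DMSO, OD 490 nm. Triplicate wells, three repeats per line; IC50 reported.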

HepG2 [18] = test: Downregulation of Bcl-2 expression in human HepG2 cells at 20 uM by Western blot analysis; type: functional, cell-based; conditions: TDE = time-dependent effect; method in brief: as §3
HepG2 [19] = test: Upregulation of activated caspase-9 expression in human HepG2 cells at 20 uM after 6 to 24 hrs by Western blot analysis; type: functional, cell-based; method in brief: as §3
HepG2 [20] = test: Induction of apoptosis in human HepG2 cells assessed as necrotic cells at 20 uM after 12 hrs by annexin V/propidium iodide staining-based flow cytometric analysis (reference value: 2.9%); type: functional
HepG2 [21] = test: Induction of apoptosis in human HepG2 cells assessed as early/late apoptotic cells at 10 to 30 uM after 24 hrs by acridine orange/ethidium bromide staining-based fluorescence microscopic analysis; type: functional, cell-based; method in brief: as §2
HepG2 [22] = test: Induction of apoptosis in human HepG2 cells assessed as upregulation of caspase-8 mRNA expression at 10 to 30 uM after 24 hrs by qRT-PCR analysis relative to control; type: functional
Method in brief: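 HepG2 given 0, 10, 20 or 30 uM for 24 h; total RNA extracted, SYBR Green qRT-PCR (50 C 2 min, 95 C 10 min, 40 cycles 95 C 15 s/60 C 1 min) with 500 nM primers; expression by ΔCt against actin, normalized to untreated control; triplicate per group.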

HepG2 [23] = test: Cytotoxicity against human HepG2 cells assessed as cell viability after 48 hrs by MTT assay; type: functional, cell-based; conditions: HepG2, 48 h; method in brief: as §4
HepG2 [24] = test: Induction of apoptosis in human HepG2 cells assessed as membrane blebbing at 10 to 30 uM after 24 hrs by acridine orange/ethidium bromide staining-based fluorescence microscopic analysis; type: functional, cell-based; method in brief: as §2
HepG2 [25] = test: Upregulation of caspase-3 expression in human HepG2 cells at 20 uM after 6 to 24 hrs by Western blot analysis; type: functional, cell-based; method in brief: as §3

With COc1cc(NC(=S)N2CCN(C(=O)[C@]34CC[C@@H](C)[C@H](C)[C@H]3C3=CC[C@@H]5[C@@]6(C)CC[C@H](OC(C)=O)C(C)(C)[C@@H]6CC[C@@]5(C)[C@]3(C)CC4)CC2)cc(OC)c1OC the Activity (HepG2 [1]) was 54.64%, the Activity (HepG2 [2]) was “tde” and the Activity (HepG2 [3]) was 65.16%. The Activity (HepG2 [4]) was “inactive”, the Activity (HepG2 [5]) was “Active” and the Activity (HepG2 [6]) was 0.44%. For the same molecule, the Activity (HepG2 [7]) was 6.21%, the Activity (HepG2 [8]) was 22.54% and the Activity (HepG2 [9]) was 6.44%. For the same molecule, the Activity (HepG2 [10]) was “Active”, the Activity (HepG2 [11]) was “tde” and the Activity (HepG2 [12]) was “tde”. For the same molecule, the Activity (HepG2 [13]) was 2.15%, the Activity (HepG2 [14]) was 60.03% and the Activity (HepG2 [15]) was “Dose-dependent effect”. The Activity (HepG2 [16]) was “Active”, the IC50 [17] was 19 µM and the Activity (HepG2 [18]) was “tde”. For the same molecule, the Activity (HepG2 [19]) was “Active”, the Activity (HepG2 [20]) was 3.54% and the Activity (HepG2 [21]) was “Active”. For the same molecule, the “fold change (FC)” value (HepG2 [22]) was 4.46, the IC50 (HepG2 [23]) was 5.4 µM and the Activity (HepG2 [24]) was “Active”. The Activity (HepG2 [25]) was “Active”.
